High-throughput results deposited in PubChem BioAssay by several laboratories.
Most compounds without a hit are left out; they make up all but 2.7% or so of the library.
NR2E3 ag-1 = inhibitors of NR2E3-RetCOR corepressor binding, primary screen, NR2E3 agonist project, biochemical, TR-FRET, GST-NR2E3, biotin-RetCOR; Photoreceptor-specific nuclear receptor (Homo sapiens), Q9Y5X4; 1536-well; inhibition of corepressor binding, % at 4.78 µM; 320,000 compounds, 0.12% hits;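 active means percent inhibition above the cutoff of mean plus 3 SD of all tested compounds, set per screening campaign, cut at about 20% in these data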;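 further: 0% = DMSO wells and 100% = biotin wells as full block of FRET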
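Material – GST-tagged NR2E3 plus biotinylated RetCOR corepressor · Quantity – NR2E3 fusion 1.35 nM · Times – 5 h incubation at 4 °C · Medium – pH 7.5 Tris-based buffer · Technique – TR-FRET, Eu(K)-anti-GST donor, streptavidin-D2 acceptor, ex 340, em 617/671 nm · Benchmarks – high control biotin, low control 0.6% DMSO · Format – 1536-well plates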
PG9 binder = binders of HIV-1 gp120 antibody PG9, primary screen, biochemical, TR-FRET; HIV-1 gp120 / PG9 antibody interaction; TR-FRET gp120-PG9 antibody binding; inhibition, % at 6.7 µM; 360,000 compounds, 0.43% hits; AID 624416, 2012; in the data active means inhibition above about 8.5%
Rev-erbA mod = modulators of Rev-erb alpha DNA binding, primary screen, biochemical, FITC-DNA, fluorescence polarization, uHTS. Rev-erbα–FITC-DNA binding, 90 min. activity, % at 10 µM. AID 1259318, 2017. 370,000 compounds, 0.79% hits;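 active means activity above about 14%, limit read from the data; passing the limit was not always enough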;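 further: 0% = DMSO wells with 35 nM protein and 100% = DMSO wells with 750 nM protein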
NR2E3 ag-2 = NR2E3 agonists in two-hybrid cells, primary screen, cell-based, luminescence, CHO-S, Gal4-NCOR/VP16-NR2E3; luciferase; inhibition of corepressor binding, % at 3.98 µM; 360,000 compounds, 0.35% hits; AID 602229, 2012;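 active means inhibition above the mean of all tested compounds plus 3 SD, cut at about 70% in these data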;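 further: 0% = DMSO with NR2E3 transfected cells and 100% = cells lacking NR2E3 construct; higher means lower luciferase signal from less NR2E3 corepressor binding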
MC4R barr agon = MC4R agonists recruiting beta-arrestin, primary screen, cell-based, luminescence, agonist arm of biased-ligand search | Melanocortin receptor 4 (Homo sapiens), P32245 | U2OS MC4R beta-arrestin complementation; percent of melanotan II response, DMSO zero | activation, % at 8.9 µM | 360,000 compounds, 0.98% hits | AID 540308, 2011;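 active means activation above a per-plate cutoff, the mean activation of sample wells on that plate plus 3 SD, cut at about 8% in these data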
Target sequence (P32245 whole entry, looked up): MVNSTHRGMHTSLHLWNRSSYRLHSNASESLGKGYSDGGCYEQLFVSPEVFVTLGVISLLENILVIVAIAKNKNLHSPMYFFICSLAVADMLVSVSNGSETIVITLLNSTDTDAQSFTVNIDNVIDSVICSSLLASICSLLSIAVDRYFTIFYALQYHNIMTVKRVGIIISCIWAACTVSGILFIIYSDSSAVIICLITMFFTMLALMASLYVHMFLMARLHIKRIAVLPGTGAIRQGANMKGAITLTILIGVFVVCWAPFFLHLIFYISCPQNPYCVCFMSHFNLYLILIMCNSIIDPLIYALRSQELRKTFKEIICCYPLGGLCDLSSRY
MC4R antagonist = MC4R antagonists of cAMP signaling, primary screen, cell-based, TR-FRET, antagonist arm of biased-ligand search; MC4R-expressing cells, MTII-stimulated cAMP, LANCE TR-FRET; inhibition, % at 6.5 µM; 360,000 compounds, 0.48% hits; Melanocortin receptor 4 (Homo sapiens), P32245; AID 540295, 2011;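 active means inhibition above its plate's cutoff, the mean of tested wells on that plate plus 3 SD, cut at about 29% in these data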;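 further: 0% = Melanotan II alone and 100% = Melanotan II plus saturating MCL0020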
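Assay system: U2OS cells stably expressing human melanocortin 4 receptor (MC4R) / Dosing: 6.5 µM / Timing: compound 30 min, challenge 1 h, detection 1 h / Measured by: Eu-cAMP/anti-cAMP TR-FRET, emission 671 nm / Replicates: singlicate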
cAMP nonselect = nonselective cAMP signaling inhibitors, parental cells, counter-screen for MC4R biased antagonist project, cell-based, TR-FRET, U2OS, forskolin, triplicate | shares compounds with MC4R antagonist | LANCE TR-FRET | inhibition, % at 6.5 µM | 1,600 compounds, 26% hits | AID 602193, 2012;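 active means mean inhibition over triplicates above the low-control well mean plus 3 SD, set per campaign, cut at about 13% in these data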;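 further: signal is single emission at 671 nm which falls as cellular cAMP rises; 0% = forskolin-stimulated wells and 100% = buffer without forskolin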
MC4R cAMP antag = MC4R cAMP antagonists, retest, confirmation, cell-based, TR-FRET. 1,600 compounds, 27% hits. shares compounds with MC4R antagonist. MC4R-expressing cells, MTII-stimulated cAMP. inhibition, % at 6.5 µM. AID 602195, 2012; in the data active means inhibition above about 29%;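 further: 0% = agonist stimulated wells alone and 100% = agonist stimulated wells plus saturating reference antagonist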
Active calls of the source: *; . = not tested or not shown.

SMILES | NR2E3 ag-1 | PG9 binder | Rev-erbA mod | NR2E3 ag-2 | MC4R barr agon | MC4R antagonist | cAMP nonselect | MC4R cAMP antag
COCCCn1c(=O)/c(=C\c2cccc(OC)c2OC)s/c1=C(/C#N)C(=O)Nc1ccc(C(=O)O)cc1 | 4 | -4 | -4 | -11 | 0 | 29* | -8 | -5
CCOC(=O)CSc1nnc(-c2ccc(NS(=O)(=O)c3ccc(C)cc3)cc2)o1 | 3 | 0 | 2 | -16 | -1 | 38* | 5 | 22
Cn1c(Br)nc2c1c(=O)n(Cc1ccccc1)c(=O)n2C | 0 | 0 | -7 | -3 | 0 | 6 | . | .
C=C(C)CNC(=S)N/N=C/c1ccc([N+](=O)[O-])cc1 | 2 | 0 | 1 | 0 | 0 | 30* | -1 | 2
CN1CCN(c2ccc3sc(-n4ccc5ccccc54)nc3c2)CC1 | . | -1 | 9 | -27 | 1 | 0 | . | .
CCOC(=O)CSc1nc(C)cc(C)c1C#N | 0 | 0 | -2 | 7 | 0 | 1 | . | .
COc1cccc(N2CC34C=CC(O3)C(C(=O)O)C4C2=O)c1 (centres undefined) | 1 | 1 | -8 | -32 | -2 | 2 | . | .
CC(C)(C)OC(=O)C1C(=O)CC(C)(O)C(C(=O)OC(C)(C)C)C1c1ccco1 (centres undefined) | -1 | -1 | -6 | 15 | 2 | 3 | . | .
O=C(COC(=O)c1cc(S(=O)(=O)N2CCCC2)ccc1O)Nc1ccc(S(=O)(=O)N2CCOCC2)cc1 | -1 | -1 | -3 | 14 | 2 | 33* | -10 | -26
COc1ccc(CN2C(=O)c3ccccc3C2=O)cc1C(=O)O | -1 | -1 | 4 | -5 | 1 | 30* | 3 | -3
Cc1c(C(=O)Nc2c(F)cccc2F)sc2ncnc(N3CCN(c4ccccc4)CC3)c12 | 8 | 1 | 4 | -10 | -1 | 6 | . | .
CN(CC(=O)NCCCc1ccccc1)Cc1ccc(Br)cc1 | 0 | 0 | 3 | 2 | 5 | 30* | -3 | -1
COc1ccc(CCn2c(C)cc(C(=O)CCl)c2C)cc1OC | 0 | -1 | -4 | -9 | 7 | 30* | 11 | 26
c1ccc(-c2nnc(OCc3cccnc3)c3ccccc23)cc1 | 4 | -2 | 0 | 16 | -2 | 29* | 3 | 11
CCOC(=O)C(C)Sc1nc(-c2ccccn2)ncc1OC (centres undefined) | -4 | -2 | -2 | 44 | 0 | 4 | . | .
CC1CCCN(c2nc(-c3cccnc3)nc3scc(-c4ccccc4)c23)C1 (centres undefined) | -1 | 0 | 2 | -55 | 0 | 37* | 0 | 21
COc1ccc(OC)c2[nH]c(=O)c(CCNC(=O)C(=O)c3c(C)[nH]c4ccccc34)cc12 | 0 | -1 | -4 | 6 | 1 | 31* | 3 | 4
O=C(COC(=O)[C@H](Cc1ccccc1)NC(=O)c1cccs1)Nc1c(Cl)cccc1Cl | -2 | -2 | 1 | -7 | -1 | 31* | 14* | 35*
Cc1[nH]c(C)c(C(=O)/C=C/c2ccc([N+](=O)[O-])cc2)c1C | 4 | -3 | 4 | -31 | -2 | 31* | 11 | 31*
Cc1cc(C(=O)c2ccc(Cl)cc2)c(NC(=O)CCl)s1 | 1 | -2 | 3 | -18 | 0 | 41* | 24* | 65*
COc1ccc(Oc2nc(-c3ccccn3)nc3ccccc23)cc1 | -3 | 0 | 0 | -52 | 0 | 3 | . | .
Cc1ccc(OCCCC(=O)Nc2cc(S(=O)(=O)N3CCOCC3)ccc2N2CCOCC2)cc1 | . | -1 | 10 | -7 | -1 | 8 | . | .
COC(=O)c1ccccc1-c1ccc(/C=N/NC(=O)c2cc3ccccc3o2)o1 | -1 | -2 | 0 | 1 | -1 | 5 | . | .
O=C(Nc1ccccc1C(F)(F)F)c1c(F)cccc1Cl | -2 | 0 | 0 | 25 | 2 | 30* | 1 | -6
Cc1ccccc1Cn1c(=O)n(CCCC(=O)NCc2ccco2)c(=O)c2sccc21 | 2 | 5 | . | -6 | 1 | 7 | . | .
SMILES | NR2E3 ag-1 | PG9 binder | Rev-erbA mod | NR2E3 ag-2 | MC4R barr agon | MC4R antagonist | cAMP nonselect | MC4R cAMP antag
CCOc1ncccc1C(=O)Nc1nc(C(C)(C)C)cs1 | 0 | -2 | 7 | 32 | 8.7* | 34* | 1 | -2
O=C(CN1C(=O)C2(OCCCO2)c2ccccc21)NCc1ccc2ccccc2c1 | . | . | 3 | . | . | . | . | .
O=C(OCc1ccccc1F)c1cnc(Cl)c(Cl)c1 | 3 | -2 | -7 | -17 | -2 | 40* | 25* | 38*
CC1(C)CC(=O)C2=C(C1)OC1=C(C(=O)CC(C)(C)C1)C2c1ccc(O)c([N+](=O)[O-])c1 | 3 | 1 | -3 | -11 | -2 | 5 | . | .
Cc1ccc2nc(-c3cccc(NC(=O)c4ccco4)c3)[nH]c2c1 | 1 | -1 | 9 | -74 | -2 | 4 | . | .
C=C1C(=O)C23CCC4C(C)(C(=O)OC)CCCC4(C)C2CCC1(O)C3 (centres undefined) | . | 4 | 7 | 15 | 0 | 40* | 22* | 38*
O=C(COc1ccccc1)NC(=S)Nc1cccc([N+](=O)[O-])c1 | -2 | 0 | 1 | -17 | 0 | 8 | . | .
